# ChEMBL document CHEMBL1649392, “Synthesis of substituted 3-amino-N-phenyl-1H-indazole-1-carboxamides endowed with antiproliferative activity” (Eur J Med Chem, 2011)
# What was measured:
# Type in all cases: functional
# [1] = test system: SF-539; assay: Antiproliferative activity against human SF539 cells after 48 hrs by sulforhodamine B assay; conditions: SF-539, 48 h, read-out: LC50 (the source's name)
# Summary of the method: (§1)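 NCI 60-cell-line panel covering nine cancer types (leukemia, non-small cell lung, colon, CNS, melanoma, ovarian, renal, prostate, breast). Compounds were first tested at a single dose, then in a five-dose screen (series starting 0.01, 0.1 …) if they met NCI threshold criteria. Reported per line: GI50 (molar concentration inhibiting 50% net growth), TGI (total growth inhibition) and LC50 (50% net cell death).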
# [2] = test system: UACC-62; assay: Antiproliferative activity against human UACC62 cells after 48 hrs by sulforhodamine B assay; conditions: UACC-62, 48 h
# Summary of the method: (§2)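 NCI 60-cell-line panel screen: single dose 10 µM first, then 5-dose testing (0.01, 0.1, … molar series). For each line, GI50 is the molar concentration giving 50% inhibition of net cell growth, TGI gives total inhibition of net growth, and LC50 gives 50% net cell death. Method follows the NCI DTP protocol.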
# [3] = test system: TK-10; assay: Antiproliferative activity against human TK10 cells after 48 hrs by sulforhodamine B assay; conditions: TK-10, 48 h; summary of the method: as §2
# [4] = test system: BT-549; assay: Antiproliferative activity against human BT549 cells after 48 hrs by sulforhodamine B assay; conditions: BT-549, 48 h; summary of the method: as §1
# [5] = test system: IGROV-1; assay: Antiproliferative activity against human IGROV1 cells after 48 hrs by sulforhodamine B assay; conditions: IGROV-1, 48 h; summary of the method: as §1
# [6] = test system: HOP-62; assay: Antiproliferative activity against human HOP62 cells after 48 hrs by sulforhodamine B assay; conditions: HOP-62, 48 h; summary of the method: as §1
# [7] = Antiproliferative activity against human Hs 578T cells after 48 hrs by sulforhodamine B assay; summary of the method: as §1
# [8] = test system: SK-MEL-28; assay: Antiproliferative activity against human SK-MEL-28 cells after 48 hrs by sulforhodamine B assay; conditions: SK-MEL-28, 48 h; summary of the method: as §1
# [9] = test system: A549; assay: Antiproliferative activity against human A549 cells after 48 hrs by sulforhodamine B assay; conditions: A549, 48 h; summary of the method: as §1
# [10] = test system: T47D; assay: Antiproliferative activity against human T47D cells after 48 hrs by sulforhodamine B assay; summary of the method: as §2
# [11] = test system: NCI-H460; assay: Antiproliferative activity against human NCI-H460 cells after 48 hrs by sulforhodamine B assay; conditions: NCI-H460, 48 h; summary of the method: as §1
# [12] = test system: MDA-MB-231; assay: Antiproliferative activity against human MDA-MB-231 cells after 48 hrs by sulforhodamine B assay; conditions: MDA-MB-231, 48 h, read-out: LC50 (the source's name); summary of the method: as §1
# [13] = test system: EKVX; assay: Antiproliferative activity against human EKVX cells after 48 hrs by sulforhodamine B assay; summary of the method: as §1
# [14] = test system: 786-0; assay: Antiproliferative activity against human 786-0 cells after 48 hrs by sulforhodamine B assay; conditions: 786-0, 48 h; summary of the method: as §1
# [15] = test system: SW-620; assay: Antiproliferative activity against human SW620 cells after 48 hrs by sulforhodamine B assay; conditions: SW-620, 48 h; summary of the method: as §2
# [16] = test system: SF-295; assay: Antiproliferative activity against human SF295 cells after 48 hrs by sulforhodamine B assay; conditions: SF-295, 48 h; summary of the method: as §1
# [17] = test system: U-251; assay: Antiproliferative activity against human U251 cells after 48 hrs by sulforhodamine B assay; conditions: U-251, 48 h; summary of the method: as §2
# [18] = test system: PC-3; assay: Antiproliferative activity against human PC3 cells after 48 hrs by sulforhodamine B assay; conditions: PC-3, 48 h; summary of the method: as §1
# [19] = test system: DU-145; assay: Antiproliferative activity against human DU145 cells after 48 hrs by sulforhodamine B assay; conditions: DU-145, 48 h, read-out: LC50 (the source's name); summary of the method: as §1
# [20] = read-out: LC50 (the source's name)
compound,measurement,setting,value
Nc1nn(C(=O)Nc2ccc(Cc3ccccc3)cc2)c2ccccc12,CC50,[1],> 100 µM
same,TGI,[2],> 100 µM
same,CC50,[2]; [20],> 100 µM
same,TGI,[3],> 100 µM
same,CC50,[3]; [20],> 100 µM
same,TGI,[4],39.6 µM
same,CC50,[4]; [20],> 100 µM
same,TGI,[5],48.8 µM
same,CC50,[5]; [20],> 100 µM
same,LC50 (concentration causing 50% net cell death),[6],> 100 µM
same,TGI,[6],46.5 µM
same,TGI,[7],71.8 µM
same,CC50,[7]; [20],> 100 µM
same,TGI,[8],> 100 µM
same,CC50,[8]; [20],> 100 µM
same,TGI,[9],48.6 µM
same,CC50,[9]; [20],> 100 µM
same,LC50 (concentration giving 50% net cell death),[10],> 100 µM
same,TGI,[10],> 100 µM
same,TGI,[11],13 µM
same,CC50,[12],> 100 µM
same,TGI,[13],92 µM
same,CC50,[13]; [20],> 100 µM
same,TGI,[14],26.2 µM
same,CC50,[14]; [20],92.7 µM
same,TGI,[15],41.5 µM
same,CC50,[15]; [20],> 100 µM
same,GI50,[16],0.53 µM
same,LC50,[16],> 100 µM
same,TGI,[16],> 100 µM
same,LC50 (concentration giving 50% net cell death),[17],65.9 µM
same,TGI,[17],30.2 µM
same,TGI,[18],51.1 µM
same,CC50,[18]; [20],> 100 µM
same,CC50,[19],> 100 µM
